A selection: hits, their analogues and other compounds. The true share with any hit is near 3%.
5HT1a antag – human 5-HT1a receptor antagonists, primary screen, cell-based, CHO, Ga15 NFAT-bla reporter; 5-hydroxytryptamine receptor 1A (Homo sapiens), P08908; CHO 5-HT1a Ga15 NFAT-bla reporter, antagonist mode; inhibition, % at 10 µM; 62,000 tested, 0.68% active; AID 612, 2007;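 active = inhibition above the mean of all tested compounds plus 3 SD, cut at about 43% in these data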;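 also: receptor stimulated by 5-CT agonist at 100 nM near EC80; beta-lactamase reporter measured by ratiometric fluorescence of a cleavable substrate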
S1P3 ag – human S1P3 receptor agonists, primary screen, cell-based, primary and confirmation, NFAT-BLA reporter; Sphingosine 1-phosphate receptor 3 (Homo sapiens), Q99500; S1P3 NFAT-BLA reporter cells, agonism, FRET ratio; relative to 1 µM S1P, basal subtracted; activation, % at 4.5 µM; 60,000 tested, 0.1% active;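 active = activation above the screen-wide mean plus 3 SD, cut at about 4.5% in these data, passing the limit was not always enough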
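Assay system: CHO cells stably expressing human S1P3, Gα16 and NFAT-β-lactamase reporter. Timing: overnight plating, 4 h compound 37 °C, 2 h substrate RT. Signal: β-lactamase FRET emission ratio 460/535 nm. Measure: percent activation versus median 1 µM S1P response, basal-subtracted, per plate. Repeats: primary screen single test, confirmation screen in triplicate.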
HTR1E antagonist – 5-HT1E receptor antagonists, primary screen, cell-based, HTS; 65,000 tested, 0.99% active; CHO 5-HT1E Ga15 NFAT-bla reporter, FRET, antagonist; inhibition, % at 6 µM; 5-hydroxytryptamine receptor 1E (Homo sapiens), P28566; AID 571, 2007;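 active = inhibition above a set limit, the mean inhibition across every tested compound plus 3 SD, cut at about 29% in these data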;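 also: signal is the 460 over 535 nm emission ratio of beta-lactamase substrate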
HTR1E agonist – 5-HT1E receptor agonists, primary screen, cell-based, HTS; 65,000 tested, 0.69% active; CHO 5-HT1E Ga15 NFAT-bla reporter, FRET; 0% DMSO wells, 100% control agonist wells; activation, % at 6 µM; 5-hydroxytryptamine receptor 1E (Homo sapiens), P28566;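 active = activation above a set limit, the screen-wide mean activation plus 3 SD, cut at about 8.5% in these data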
S1P1 ag pot – S1P1 agonists and agonism potentiators, primary screen, cell-based, primary and confirmation screens, CRE-bla reporter | Sphingosine 1-phosphate receptor 1 (Homo sapiens), P21453 | S1P1 CRE-bla cells, forskolin, beta-lactamase FRET, potentiator mode; S1P1 agonist co-added at EC20, 2 nM; 100% = saturating reference agonist, 0% = basal | activation, % at 9.5 µM | 56,000 tested, 0.57% active;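 active = activation above a cutoff set at the mean activation of all tested compounds plus 3 SD, cut at about 54% in these data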;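 also: forskolin at 4 µM as EC80 and the EC20 agonist is SEW2871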
Target sequence (P21453 whole entry, looked up): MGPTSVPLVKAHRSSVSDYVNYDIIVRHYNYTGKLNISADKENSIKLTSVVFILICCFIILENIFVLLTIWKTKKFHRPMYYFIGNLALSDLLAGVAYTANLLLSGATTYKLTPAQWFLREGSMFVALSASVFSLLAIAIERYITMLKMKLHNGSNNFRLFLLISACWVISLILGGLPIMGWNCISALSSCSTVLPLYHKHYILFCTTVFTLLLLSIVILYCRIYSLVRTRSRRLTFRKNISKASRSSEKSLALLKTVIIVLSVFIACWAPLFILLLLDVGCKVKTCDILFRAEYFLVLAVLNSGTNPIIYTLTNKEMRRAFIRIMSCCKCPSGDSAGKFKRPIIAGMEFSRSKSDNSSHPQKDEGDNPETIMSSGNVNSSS
5HT1a ag – human 5-HT1a receptor agonists, primary screen, cell-based, CHO, Ga15 NFAT-bla reporter; 65,000 tested, 0.56% active; activation, % at 10 µM; AID 567, 2006; CHO 5-HT1a Ga15 NFAT-bla reporter, FRET ratio; 0% basal, 100% maximal reference agonist;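 active = activation above the screen-wide mean activation plus 3 SD, cut at about 19% in these data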
Each line names hits and unclear results; the compound was inactive in the other large screens.

CC1(C)Cc2c(c(=S)nc(-c3ccccc3)n2CCOCCO)CO1	HTR1E agonist 17.7 (no result: S1P3 ag, S1P1 ag pot)
CCC(C)(C)n1nnnc1C(c1ccc2ncccc2c1)N1CCN2CCCC2C1 (configuration not stated)	none
CCOC(=O)C1CCCN(C(=O)c2cc3c(-c4cccc(OC)c4)nn(C)c3s2)C1 (configuration not stated)	none
O=C(CCn1c(=O)sc2ccccc21)NCc1ccc2c(c1)OCO2	none (no result: S1P3 ag, S1P1 ag pot)
c1ccc(-c2ccc(-c3nc(-c4cccnc4)no3)cc2)cc1	S1P1 ag pot 81.5
N#CCSc1nc2sc3c(c2c(=O)n1C1CCCCC1)CCCC3	HTR1E agonist 13 (no result: 5HT1a antag)
COc1ccccc1C1N(c2ccc(Cl)cc2)C(=O)C2CCCN21 (configuration not stated)	HTR1E agonist 15
C[N+]1=C2CCCCCN2C(O)(c2ccccc2)C1 (configuration not stated)	HTR1E agonist 51.0, 5HT1a ag 20.0
O=C(CC1c2ccccc2Oc2ccccc21)N1CCN(c2ccccn2)CC1	none
CCC(Oc1ccccc1)C(=O)N1CCC(C(N)=O)CC1 (configuration not stated)	5HT1a ag 20 (no result: S1P1 ag pot)
CSc1ccc2nnc(-c3cccc(F)c3)n2n1	5HT1a ag 19.6
CCCOC(=O)c1ccc(Oc2cn[nH]c2-c2ccc(OCC)cc2O)cc1	none
CNC(=O)N(C1=NCC(C)(C)S1)c1ccc(F)c(Cl)c1	HTR1E antagonist 31
O=C(NC1CCCC1)C(c1cccs1)N(CC1CCCO1)C(=O)Cc1cccs1 (configuration not stated)	5HT1a antag 44.5
O=C(NCCc1c[nH]c2ccccc12)c1ccc(-n2cnnn2)cc1	none
Cc1ccccc1OCCNC(=O)CNC(=O)c1ccccc1O	none (no result: S1P1 ag pot)
COc1ccc(-c2ccc(SCC(=O)N3CCOCC3)nn2)cc1OC	none
O=C(Nc1ccccc1C(=O)N1CCN(c2ccccc2)CC1)c1ccco1	none
O=C(Nc1ccc(N2CCOCC2)cc1)c1cnsn1	none
Cc1oc2cc(O)cc(O)c2c(=O)c1-c1ccc2c(c1)OCCCO2	S1P1 ag pot 93
COc1ccc2c(c1)C(=O)N(c1ccccc1OC)C(=O)C2(C)C	none
c1ccc(Oc2ccc(-n3cnnn3)cc2)cc1	HTR1E antagonist 29
c1ccc(-c2ccc(-c3nc(-c4ccncc4)no3)cc2)cc1	S1P1 ag pot 84.7
OCCN1CCN(c2ncnc3c2sc2nc(N4CCOCC4)c4c(c23)CCC4)CC1	none (no result: S1P3 ag, S1P1 ag pot)
CC(=O)c1sc(NC(=O)C=C(C)C)nc1C	none (no result: S1P1 ag pot)
CCOC(=O)CN(C(=O)CSc1nnc(-c2cccc(OC)c2)o1)c1ccc(F)cc1	S1P1 ag pot 82
CCOC(=O)c1ccccc1NC(=O)c1ccc(NS(C)(=O)=O)cc1	HTR1E antagonist 33.9 (no result: S1P1 ag pot)
CCc1ccc(S(=O)(=O)NCc2cn3ccsc3n2)s1	HTR1E agonist 22
O=C(Cn1cc2c(n1)CCCCC2)NC1CCN(Cc2ccccc2)CC1	5HT1a ag 29
CCOCCCNC(=O)Cn1cc2c(n1)CCCC2	5HT1a ag 36
c1ccc(-c2nc(-c3ccncc3)no2)cc1	none (no result: S1P1 ag pot)
CCCc1ccc(Oc2cn[nH]c2-c2ccc(O)c(C)c2O)cc1	S1P1 ag pot 58.1
CC(C)(C)C1=Nn2c(nnc2C2CCCCC2)SC1	none (no result: 5HT1a antag)
COc1ccc(C(=O)Oc2c(CN3CCOCC3)cc(Cl)c3cccnc23)cc1	none
O=C(CSc1ncccc1-c1nc2ccccc2[nH]1)N1CCN(c2ccccc2F)CC1	HTR1E agonist 8.7
Fc1ccccc1CSc1nnnn1-c1ccc2c(c1)OCO2	HTR1E antagonist 35 (no result: S1P1 ag pot)
CC(=O)c1c(C)[nH]c(C(=O)OCc2nnc(-c3ccccc3)o2)c1C	HTR1E antagonist 35.0
CCN(CC)S(=O)(=O)c1ccc2c(c1)nc(SCC(=O)NC1CC1)n2-c1ccccc1OC	none
OCCN(CCO)c1ncnc2c1sc1nc(N3CCOCC3)c3c(c12)CCCC3	HTR1E antagonist 31 (no result: 5HT1a antag)
Cc1ccc(-c2nc(NC(=O)CSc3nnc4scc(-c5ccccc5)n34)ns2)cc1	none
Cc1noc(C)c1CSc1nc2ccccc2c(=O)n1-c1ccc(F)cc1F	5HT1a antag 45.5
CN(C(=O)Cn1c(=O)n(CCCCC(=O)NC2CCCC2)c(=O)c2ccccc21)C1CCCCC1	none
O=C(NCc1ccccc1)NC1(C(=O)N2CCCC2)CCCCC1	HTR1E agonist 89.0
CCOC(=O)COc1cccc2c(=O)n(CC(=O)N3CCc4ccccc43)ccc12	none
CC(C)c1cc(C(=O)N2CCN(C(c3ccccc3)c3ccccc3)CC2)no1	S1P1 ag pot 75.6
CCCSc1nnc(NC(=O)Nc2ccccc2)s1	none (no result: 5HT1a antag)
CN(C)c1ccc(CN(C(=O)C2COc3ccccc3O2)C2CCS(=O)(=O)C2)cc1 (configuration not stated)	none
O=C(Nc1nncs1)C1c2ccccc2Oc2ccccc21	none (no result: S1P3 ag, S1P1 ag pot)
Cc1cccc(NC(=O)CCNS(=O)(=O)c2cccc3nsnc23)c1	HTR1E agonist 38 (no result: S1P3 ag, S1P1 ag pot)
O=C(Nc1ccc(C(F)(F)F)cc1)C1CCCN1S(=O)(=O)c1cccc2cccnc12 (configuration not stated)	S1P1 ag pot 66
CC(=NCCN1CCNCC1)C1=C(O)CC(C)(C)CC1=O	none
CCNc1nc(NC(C)C)nc(N(C#N)Cc2ccccc2)n1	none
N#Cc1c(-c2ccccc2)cc(C2CC2)nc1N	HTR1E antagonist 33
CCOC(=O)c1c(C)[nH]c(C(=O)COC(=O)c2cnc(C)cn2)c1C	none
Cc1[nH]c2ccccc2c1C(O)CN1CCN(c2cccc(C(F)(F)F)c2)CC1 (configuration not stated)	HTR1E agonist 14, 5HT1a ag 46
c1ccc(Nc2nc(-c3cccs3)cs2)nc1	none
CCOc1ccc(-c2nnc(-c3cccnc3)o2)cc1OCC	S1P1 ag pot 89
CSc1nc2sc3c(c2c2nnnn12)CCCC3	HTR1E agonist 14 (no result: 5HT1a antag)
